The Kd is the constant that tells how readily two partners part at equilibrium.

We go through five molecules from PMC3059893 (Biochemistry, 2011).

Numbering of substitutions follows the chain as printed. Where two headings read alike, the source gives them in different places. Peptide text beside a SMILES is read from it. * marks the point of attachment. Dansyl = CN(C)c1cccc2c(S(=O)(=O)*)cccc12

In one test the target is Tiam1 PDZ L920V (Homo sapiens, UniProt Q13009, L920V). Kind of test: Fluorescence anisotropy binding, Tiam1 PDZ mutant. Put shortly:
(§1)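 Purified PDZ domains were titrated from a 1.5 mM stock into 1 μM N-terminally dansylated peptide at 25 °C in a stirred cuvette. Proteins were expressed in E. coli BL21(DE3), purified by Ni-chelate and size-exclusion chromatography, and His6-tag cleaved by TEV; Tiam2 is mouse residues 809–994; mutants made by site-directed mutagenesis. Anisotropy ex 340/em 550 nm, buffer-blank corrected. Kd from hyperbolic fit, mean of ≥3 independent runs; ΔG = RT ln Kd (298.15 K).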

The target of another test is Tiam1 PDZ K912E (Homo sapiens, UniProt Q13009, K912E). The experiment in a line: Fluorescence anisotropy binding, Tiam1 PDZ mutant. Put shortly:
as §1

The target in a further test is Tiam1 PDZ L911M (Homo sapiens, UniProt Q13009, L911M). The experiment in a line: Fluorescence anisotropy binding, Tiam1 PDZ mutant. In a few lines:
as §1

For test [1], the target named is Tiam1 PDZ L911M/K912E (Mus musculus, UniProt Q60610, L911M/K912E, species not given). The experiment in a line: Fluorescence anisotropy binding and double-mutant cycle, Tiam1 PDZ mutant. Particulars: Tiam1 PDZ L911M/K912E. In a few lines:
(§2)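 Wild-type, single- and double-mutant Tiam1 PDZ (E. coli-expressed, tag-cleaved) were each titrated into 1 μM dansylated peptide at 25 °C. Anisotropy read at ex 340/em 550 nm; Kd from hyperbolic fit, ≥3 independent runs. ΔG = RT ln Kd at 298.15 K. Coupling energy ΔΔΔGint = (ΔGWT − ΔGM1) − (ΔGM2 − ΔGDM), with errors propagated by standard methods.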
For orientation: In fluorescence polarisation assays a small probe gives low polarisation when free and higher when bound to something large.

Test [2] has as its system Tiam1 PDZ L911M/K912E. The test is described as above. Put shortly: as §2
The target in test [3] is Tiam1 PDZ QM (L911M/K912E/L915F/L920V) (Homo sapiens, UniProt Q13009, K912E/L911M/L915F/L920V). The experiment in a line: Fluorescence anisotropy binding, Tiam1 PDZ quadruple mutant. In a few lines: as §1
Test [4] relates to Tiam1 PDZ QM (L911M/K912E/L915F/L920V). The test is described as above. In a few lines: as §1
A further test concerns the target T1, Tiam2 PDZ domain (Mus musculus, UniProt Q6ZPF3).
T1 sequence (Q6ZPF3 908-997 limits assumed): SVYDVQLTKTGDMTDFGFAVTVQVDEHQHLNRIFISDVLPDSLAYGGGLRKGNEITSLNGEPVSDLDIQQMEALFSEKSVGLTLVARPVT
The experiment in a line: Equilibrium fluorescence anisotropy binding of dansylated peptides. Put shortly: as §1

The target in test [5] is Tiam1 PDZ domain (wild-type) (Homo sapiens, UniProt Q13009). The test is described as above. Particulars: wild-type Tiam1 PDZ; ΔG = RT ln(Kd), T 298.15 K. Put shortly: as §1
Another test deals with Tiam1 PDZ L915F (Homo sapiens, UniProt Q13009, L915F). The experiment in a line: Fluorescence anisotropy binding, Tiam1 PDZ mutant. Put shortly: as §1
Test [6] addresses Tiam1 PDZ L915F/L920V (Mus musculus, UniProt Q60610, L915F/L920V, species not given). The experiment in a line: Fluorescence anisotropy binding and double-mutant cycle, Tiam1 PDZ mutant. The following applies: Tiam1 PDZ L915F/L920V. In a few lines:
as §2

Test [7] deals with Tiam1 PDZ L915F/L920V. The test is described as above. Put shortly: as §2
Test [8] concerns the target Model peptide. Kind of test: NMR titration. Particulars: cited from earlier work.
Another test has as its target Syndecan1 (Homo sapiens). The experiment in a line: fluorescence anisotropy. Particulars: cited from earlier work.
The target of a further test is Neurexin1 (Homo sapiens). The following applies: cited from earlier work.
Another test concerns the target T2, Tiam1 peptide 3.
T2 chain: YAAKAFRF
The experiment in a line: fluorescence anisotropy.

Another test concerns the target T3, Tiam1 peptide 2.
T3 chain: YAAEKYWA
Kind of test: fluorescence anisotropy.

Another test concerns the target T4, Caspr4 (Homo sapiens).
T4 chain: ENQKEYFF
Kind of test: fluorescence anisotropy.

A further test concerns the target T5, Syndecan1 (Homo sapiens).
T5 chain: TKQEEFYA
Kind of test: fluorescence anisotropy.

Another test concerns the target T6, Tiam1 peptide 1.
T6 chain: YAAYRYRA
The experiment in a line: fluorescence anisotropy.

The next test has as its target T7, Tiam2 peptide 2.
T7 chain: YAAGRKHF
Kind of test: fluorescence anisotropy.

The next test deals with T8, Neurexin1 (Homo sapiens).
T8 chain: NKDKEYYV
The experiment in a line: fluorescence anisotropy.

Test [9] has as its target T9, Model peptide.
T9 chain: SSRKEYYA
Kind of test: fluorescence anisotropy.

A further test addresses T10, Tiam2 peptide 3.
T10 chain: YAALIHKF
Kind of test: fluorescence anisotropy.

Tiam1 PDZ L915F, sequence (Q13009 841-930 L915F limits assumed): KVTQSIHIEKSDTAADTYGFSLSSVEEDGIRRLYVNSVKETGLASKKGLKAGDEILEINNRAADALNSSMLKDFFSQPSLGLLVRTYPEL
Tiam1 PDZ L911M, sequence (Q13009 841-930 L911M limits assumed): as the sequence (Q13009 841-930 L915F limits assumed) above, with L71M, F75L counted along it
Tiam1 PDZ L920V, sequence (Q13009 841-930 L920V limits assumed): as the sequence (Q13009 841-930 L915F limits assumed) above, with F75L, L80V counted along it
Tiam1 PDZ K912E, sequence (Q13009 841-930 K912E limits assumed): as the sequence (Q13009 841-930 L915F limits assumed) above, with K72E, F75L counted along it
Tiam1 PDZ L915F/L920V (Mus musculus, UniProt Q60610, L915F/L920V, species not given), sequence (Q60610 2-1591 L915F/L920V): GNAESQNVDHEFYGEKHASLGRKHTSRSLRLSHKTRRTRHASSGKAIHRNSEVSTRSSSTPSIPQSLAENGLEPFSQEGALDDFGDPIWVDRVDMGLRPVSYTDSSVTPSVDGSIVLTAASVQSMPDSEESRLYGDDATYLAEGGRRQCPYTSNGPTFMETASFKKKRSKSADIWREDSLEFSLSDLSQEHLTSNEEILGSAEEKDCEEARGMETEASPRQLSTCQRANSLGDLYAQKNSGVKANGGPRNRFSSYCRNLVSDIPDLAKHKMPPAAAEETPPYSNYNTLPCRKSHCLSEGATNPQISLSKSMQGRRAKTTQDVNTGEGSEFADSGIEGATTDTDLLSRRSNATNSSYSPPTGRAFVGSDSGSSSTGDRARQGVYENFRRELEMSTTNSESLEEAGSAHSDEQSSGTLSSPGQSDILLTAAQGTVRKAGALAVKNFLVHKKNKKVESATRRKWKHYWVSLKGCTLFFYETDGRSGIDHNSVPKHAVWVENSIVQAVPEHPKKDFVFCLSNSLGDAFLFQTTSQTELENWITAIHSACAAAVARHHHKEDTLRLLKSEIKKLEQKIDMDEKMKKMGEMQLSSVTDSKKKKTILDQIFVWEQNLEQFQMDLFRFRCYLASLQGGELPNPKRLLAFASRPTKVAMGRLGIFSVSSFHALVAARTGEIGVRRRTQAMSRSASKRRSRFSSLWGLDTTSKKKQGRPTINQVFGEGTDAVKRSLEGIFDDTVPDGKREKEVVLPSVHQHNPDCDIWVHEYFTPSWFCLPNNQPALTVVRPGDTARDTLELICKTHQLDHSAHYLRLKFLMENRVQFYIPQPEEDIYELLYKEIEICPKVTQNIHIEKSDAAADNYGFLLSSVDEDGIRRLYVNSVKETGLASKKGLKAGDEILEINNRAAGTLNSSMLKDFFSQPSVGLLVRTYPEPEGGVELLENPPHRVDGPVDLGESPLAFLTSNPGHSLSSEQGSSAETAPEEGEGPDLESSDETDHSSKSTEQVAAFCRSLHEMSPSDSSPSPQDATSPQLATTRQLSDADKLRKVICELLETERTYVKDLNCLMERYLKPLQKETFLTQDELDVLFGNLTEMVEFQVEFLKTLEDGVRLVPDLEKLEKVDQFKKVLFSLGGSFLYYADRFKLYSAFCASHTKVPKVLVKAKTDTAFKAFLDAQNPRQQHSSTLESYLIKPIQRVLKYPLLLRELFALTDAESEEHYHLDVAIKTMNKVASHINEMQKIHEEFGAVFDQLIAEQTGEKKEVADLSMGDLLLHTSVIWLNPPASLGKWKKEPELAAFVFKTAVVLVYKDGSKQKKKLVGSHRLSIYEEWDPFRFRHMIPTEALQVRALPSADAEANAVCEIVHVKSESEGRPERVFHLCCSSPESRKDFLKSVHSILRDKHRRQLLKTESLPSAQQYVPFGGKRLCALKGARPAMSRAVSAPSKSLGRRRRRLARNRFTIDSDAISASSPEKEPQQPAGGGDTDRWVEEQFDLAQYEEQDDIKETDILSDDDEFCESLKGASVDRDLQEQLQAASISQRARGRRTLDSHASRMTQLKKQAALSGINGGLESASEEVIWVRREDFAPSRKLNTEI
Tiam1 PDZ QM (L911M/K912E/L915F/L920V) (Homo sapiens, UniProt Q13009, K912E/L911M/L915F/L920V), sequence (Q13009 841-930 L911M/K912E/L915F/L920V limits assumed): as the sequence (Q13009 841-930 L915F limits assumed) above, with L71M, K72E, L80V counted along it
Tiam1 PDZ L911M/K912E (Mus musculus, UniProt Q60610, L911M/K912E, species not given), sequence (Q60610 2-1591 L911M/K912E): as the sequence (Q60610 2-1591 L915F/L920V) above, with L910M, K911E, F914L, V919L counted along it
Tiam1 PDZ domain (wild-type), sequence (Q13009 841-930 limits assumed): as the sequence (Q13009 841-930 L915F limits assumed) above, with F75L counted along it

Regarding `CN(C)c1cccc2c(S(=O)(=O)N[C@@H](CCC(=O)O)C(=O)N[C@@H](CC(N)=O)C(=O)N[C@@H](CCC(N)=O)C(=O)N[C@@H](CCCCN)C(=O)N[C@@H](CCC(=O)O)C(=O)N[C@@H](Cc3ccc(O)cc3)C(=O)N[C@@H](Cc3ccccc3)C(=O)N[C@@H](Cc3ccccc3)C(=O)O)cccc12` [Caspr4] (Dansyl-ENQKEYFF-OH), the Kd on Tiam1 PDZ L920V turned out to be 10.8 ± 0.6 µM; on Tiam1 PDZ K912E it was 58.6 ± 4.1 µM; at Tiam1 PDZ L911M it was 14 ± 0.3 µM; at Tiam1 PDZ L911M/K912E [1] (fluorescence anisotropy, 25 °C), 28.9 ± 0.9 µM; in test [3], 18.3 ± 0.3 µM; on Tiam2 PDZ domain, 3.4 ± 0.3 µM. Also, the dissociation constant (Kd) amounted to 61 ± 4 µM at Tiam1 PDZ L915F and 76.5 ± 3.4 µM at Tiam1 PDZ L915F/L920V [6] (fluorescence anisotropy, 25 °C). Also, the “fold decrease in Kd vs wild-type Tiam1 PDZ” value on Tiam1 PDZ L920V (L920V) was ~2 fold. Further, the ΔGb on Tiam1 PDZ L920V (Tiam1 PDZ L920V) was -6.77 ± 0.03 kcal/mol; at Tiam1 PDZ K912E (Tiam1 PDZ K912E) it was -5.77 ± 0.04 kcal/mol; at Tiam1 PDZ L911M (Tiam1 PDZ L911M) it was -6.61 ± 0.01 kcal/mol; at Tiam1 PDZ L911M/K912E [1], -6.19 ± 0.02 kcal/mol; in test [3] (Tiam1 PDZ QM), -6.46 ± 0.01 kcal/mol; in [5] it was -6.43 ± 0.01 kcal/mol. The ΔGb is -5.74 ± 0.04 kcal/mol at Tiam1 PDZ L915F (Tiam1 PDZ L915F) and -5.61 ± 0.04 kcal/mol at Tiam1 PDZ L915F/L920V [6]. The ΔΔGb on Tiam1 PDZ L920V (ΔGb(mutant) − ΔGb(wild-type), L920V) was -0.33 ± 0.04 kcal/mol; at Tiam1 PDZ K912E (ΔGb(mutant) − ΔGb(wild-type), K912E), 0.67 ± 0.04 kcal/mol; on Tiam1 PDZ L911M (ΔGb(mutant) − ΔGb(wild-type), L911M), -0.18 ± 0.02 kcal/mol; in the test on Tiam1 PDZ L911M/K912E [2] (ΔGb(mutant) − ΔGb(wild-type), L911M/K912E) it was 0.24 ± 0.02 kcal/mol; in test [4] (ΔGb(mutant) − ΔGb(wild-type), QM) it was -0.02 ± 0.02 kcal/mol; on Tiam1 PDZ L915F (ΔGb(mutant) − ΔGb(wild-type), L915F) it was 0.69 ± 0.04 kcal/mol. The “ΔΔΔGint (pair-wise coupling free energy)” value in the test with Tiam1 PDZ L911M/K912E [2] (double-mutant cycle L911/K912 (S-2 pocket)) is -0.25 ± 0.04 kcal/mol; in the test on Tiam1 PDZ L915F/L920V [7] (double-mutant cycle L915/L920 (S0 pocket)), 0.38 ± 0.10 kcal/mol. The Σ singles in the test with Tiam1 PDZ L911M/K912E [2] (sum of ΔΔGb of single mutants L911M and K912E) is on record as 0.49 ± 0.04 kcal/mol; in the test on Tiam1 PDZ L915F/L920V [7] (sum of ΔΔGb of single mutants L915F and L920V), 0.36 ± 0.06 kcal/mol. For the same molecule, the “fold higher Kd than Tiam2 PDZ domain” value in test [4] (QM vs Tiam2 PDZ) is 5 fold. Besides, the “fold lower Kd for Tiam2 PDZ than for Tiam1 PDZ” value on Tiam2 PDZ domain (Tiam2 vs Tiam1 PDZ) was ~6 fold.
As for Tiam1 PDZ (from UniProt Q13009), the Kd is 112 µM in the test with Model peptide [8], 26.9 µM in the test with Syndecan1 (Homo sapiens) and 2400 µM with Neurexin1 (Homo sapiens).

B1: Tiam1 PDZ (protein)
chain: VTQSIHIEKSDTAADTYGFSLSSVEEDGIRRLYVNSVKETGLASKKGLKAGDEILEINNRAADALNSSML
As for B1, the Kd with Tiam1 peptide 3 was 200 µM; with Tiam1 peptide 2, 90.3 µM; with Caspr4, 19 µM.

B2: Tiam1 PDZ (protein)
chain: B1 chain with L70M
As for B2, the Kd in the test with Caspr4 turned out to be 14 µM; with Syndecan1, 34.7 µM.

B3: Tiam2 PDZ (protein)
chain: NVYDVQLTKTGSVCDFGFAVTAQVDERQHLSRIFISDVLPDGLAYGEGLRKGNEIMTLNGEAVSDLDLKQMEALFSEKSVGLTLIARPPDTKA
On to B3, for which the dissociation constant Kd was 22.5 µM in the test with Tiam1 peptide 1; 9.9 µM with Tiam2 peptide 2; 7.7 µM in the test with Tiam1 peptide 3; 5 µM with Neurexin1; 24.1 µM in the test with Model peptide [9]; 10.9 µM in the test with Tiam1 peptide 2. Also, the Kd turned out to be 3.4 µM in the test with Caspr4, 28.7 µM in the test with Tiam2 peptide 3 and 200 µM with Syndecan1.
